Data: publication PMC10073267 (Journal of peptide science : an official publication of the …, 2023)

Test: Octanol–water partitioning in the presence of sodium dodecanoate
Format: physicochemical
Settings: mean ± SD; octanol–water partitioning with sodium dodecanoate (2.5 equiv); D2O
How it was run: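 Test compound dissolved in D2O as 0.02 M stock, mixed with equal volume of octanol, with or without sodium dodecanoate (2.5 equiv), triplicate tubes each. Vortexed 30 s, centrifuged 15 min, ambient ~22 °C. Aqueous-layer NMR integrations pre- and post-wash compared. Partitioning taken as difference between octanol-only and octanol + lipid washes, averaged over three replicates.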

Compound | Percent in Aqueous Layer [%]
CC(=O)N[C@@H](CCCN=C(N)N)C(N)=O [1·H^+, Ac-Arg-NH2] | 30.4 ± 1.5
CC(=O)N[C@@H](CCCNC(=N)N)C(=O)N(C)C [3·H^+, Ac-Arg-NMe2] | 18.3 ± 0.7
CC(=O)N(C)C(CCCN=C(N)N)C(=O)N(C)C (stereo not shown) [4·H^+, Ac-(N-Me)Arg-NMe2] | 12.7 ± 1.6
CNC(=O)[C@H](CCCNC(=N)N)NC(C)=O [2·H^+, Ac-Arg-NHMe] | 19.8 ± 0.1
